This assay is described as follows: Antitumor activity against human KB3 cells after 96 hrs by MTT assay. As to conditions: KB3, 96 h. Type of assay: functional, cell-based. The method, boiled down:
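Human KB-3 carcinoma cells exposed to increasing compound concentrations; viability read by MTT colorimetric assay after 96 h. Values are means of triplicate assays, expressed relative to untreated controls.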

As to `C=C(C)[C@H]1CC=C(C)[C@@]2(O)[C@@H]1[C@H](c1ccccc1Br)O[C@@H]2C(=O)O`, the IC50 is above 100 µM. With `C=C(C)[C@H]1CC=C(C)C2=CO[C@@H](c3ccccc3Br)[C@@H]21`, half-maximal inhibition (IC50) required 4 µM. Then `C=C(C)[C@H]1CC=C(C)[C@H]2[C@@H]1[C@H](c1ccccc1Br)O[C@@H]2C(=O)OCC`, with above 100 µM; and `C=C(C)[C@H]1CC=C(C)[C@@]2(O)[C@@H]1[C@H](c1ccccc1Br)O[C@@H]2C(=O)OCC1CC1`, with 50 µM.

For the origin of these results see ChEMBL document CHEMBL1153726, “Synthesis and anticancer activity of sclerophytin-inspired hydroisobenzofurans” (Bioorg Med Chem Lett, 2009).
